From ChEMBL document CHEMBL1147069, “Gambogic amide, a selective agonist for TrkA receptor that possesses robust neurotrophic activity, prevents neuronal cell death” (Proc Natl Acad Sci U S A, 2007)
pEC50: −log10 of the molar value. Calls of active or inactive are those of the source. No cut-off for these calls is given here.

Assays:
[1] = tested on: PC-12; assay: Induction of neurite outgrowth in rat PC12 cells at 0.5 uM after 5 days; assay type: functional, cell-based
Outline: (§1)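 PC12 cells were seeded at 1 × 10^4 per well on poly-L-lysine and grown 24 h, then treated with compounds (0.5 μM, or 10–50 nM in dose series) or NGF for 5 days, with medium replenished every other day. Neurites were counted as processes longer than two cell bodies. Three independent experiments.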

[2] = tested on: SN56; assay: Suppression of staurosporine-initiated apoptosis in mouse SN56 cells at 0.5 uM; assay type: functional, cell-based
Outline: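 Murine SN56 basal forebrain cells and their rat-TrkA stably transfected line T17 (DMEM, 1 mM pyruvate, 10% FBS; T17 with 300 μg/ml G418). Cells were preincubated with 0.5 μM compound, then given 1 μM staurosporine for 9 h. Apoptosis was read with the caspase-3-activated dye MR(DEVD)2 (10 μM, last hour) plus Hoechst counterstain after fixation. Three independent experiments, mean ± SD.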

[3] = target: High affinity nerve growth factor receptor (Rattus norvegicus) (UniProt P35739); assay: Induction of TrkA phosphorylation in rat hippocampal neurons at 0.5 uM after 30 mins; assay type: tissue-based; settings: Hippocampus
Chain of High affinity nerve growth factor receptor (Rattus norvegicus) (P35739 whole entry): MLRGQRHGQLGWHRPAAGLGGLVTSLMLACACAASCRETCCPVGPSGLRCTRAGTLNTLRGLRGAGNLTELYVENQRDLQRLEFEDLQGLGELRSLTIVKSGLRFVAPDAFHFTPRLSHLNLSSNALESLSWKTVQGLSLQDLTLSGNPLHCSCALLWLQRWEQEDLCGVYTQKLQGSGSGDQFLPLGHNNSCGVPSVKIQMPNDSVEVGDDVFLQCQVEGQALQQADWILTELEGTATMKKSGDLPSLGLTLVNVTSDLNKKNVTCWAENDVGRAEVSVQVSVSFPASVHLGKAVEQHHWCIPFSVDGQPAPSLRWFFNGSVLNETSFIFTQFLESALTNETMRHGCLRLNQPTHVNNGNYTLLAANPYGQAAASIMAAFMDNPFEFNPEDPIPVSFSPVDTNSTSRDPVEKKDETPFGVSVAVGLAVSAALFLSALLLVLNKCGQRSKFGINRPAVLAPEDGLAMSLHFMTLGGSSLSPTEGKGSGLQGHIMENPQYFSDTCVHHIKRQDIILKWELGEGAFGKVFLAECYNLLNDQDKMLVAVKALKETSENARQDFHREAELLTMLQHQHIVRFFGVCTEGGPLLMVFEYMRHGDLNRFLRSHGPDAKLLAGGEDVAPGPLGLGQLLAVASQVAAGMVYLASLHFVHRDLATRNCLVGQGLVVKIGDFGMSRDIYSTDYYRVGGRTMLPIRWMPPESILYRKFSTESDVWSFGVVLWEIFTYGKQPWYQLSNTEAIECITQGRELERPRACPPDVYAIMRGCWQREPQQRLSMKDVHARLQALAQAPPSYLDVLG
Outline: (§2)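 Primary hippocampal neurons were treated with 0.5 μM compounds for 30 min; lysates were immunoblotted with anti-phospho-Trk Y490 antibody. Repeated more than three times.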

[4] = tested on: TrkB-stable; assay: Induction of PI3K signaling activation in TrkB-stable cells; assay type: cell-based
[5] = tested on: TrkB-stable; assay: Induction of MAPK signaling activation in TrkB-stable cells; assay type: cell-based
[6] = Suppression of staurosporine-initiated apoptosis in mouse T17 cells at 0.5 uM
[7] = target: High affinity nerve growth factor receptor (Homo sapiens) (UniProt P04629); assay: Binding affinity to TrkA
Chain of High affinity nerve growth factor receptor (Homo sapiens) (P04629 33-796 limits assumed): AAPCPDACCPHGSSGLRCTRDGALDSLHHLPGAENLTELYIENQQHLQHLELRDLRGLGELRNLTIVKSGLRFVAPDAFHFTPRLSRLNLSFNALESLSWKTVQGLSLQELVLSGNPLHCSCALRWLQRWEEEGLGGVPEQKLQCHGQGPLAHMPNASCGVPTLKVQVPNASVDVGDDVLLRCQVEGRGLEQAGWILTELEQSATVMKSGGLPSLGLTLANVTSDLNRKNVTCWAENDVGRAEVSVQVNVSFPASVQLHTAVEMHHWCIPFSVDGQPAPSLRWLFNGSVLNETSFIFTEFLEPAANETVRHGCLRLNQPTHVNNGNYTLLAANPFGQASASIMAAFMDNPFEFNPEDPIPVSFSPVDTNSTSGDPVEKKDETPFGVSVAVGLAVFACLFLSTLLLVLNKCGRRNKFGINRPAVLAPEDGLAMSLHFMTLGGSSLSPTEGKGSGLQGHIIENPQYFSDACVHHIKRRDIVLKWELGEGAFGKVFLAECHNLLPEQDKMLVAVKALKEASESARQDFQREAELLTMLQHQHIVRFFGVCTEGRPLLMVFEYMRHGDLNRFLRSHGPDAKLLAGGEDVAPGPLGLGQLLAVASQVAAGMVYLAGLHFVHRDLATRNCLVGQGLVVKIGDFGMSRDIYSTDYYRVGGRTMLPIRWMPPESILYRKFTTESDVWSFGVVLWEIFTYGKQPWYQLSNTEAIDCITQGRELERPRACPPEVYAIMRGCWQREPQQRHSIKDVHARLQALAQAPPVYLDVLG
Outline: (§3)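 GFP-tagged TrkA (wild-type or kinase-dead) expressed in transfected HEK293 cells; lysates bound to gambogic amide immobilised on Affi-Gel 102 through an amide bond. For Kd, TrkA-loaded beads were competed with increasing free compound. After extensive washing, bead-bound protein was immunoblotted with anti-GFP and quantitated densitometrically.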

[8] = target: High affinity nerve growth factor receptor (Homo sapiens) (UniProt P04629); assay: Binding affinity to TrkA kinase; outline: as §3
[9] = target: BDNF/NT-3 growth factors receptor (Homo sapiens) (UniProt Q16620); assay: Binding affinity to TrkB
Chain of BDNF/NT-3 growth factors receptor (Homo sapiens) (Q16620 32-822 limits assumed): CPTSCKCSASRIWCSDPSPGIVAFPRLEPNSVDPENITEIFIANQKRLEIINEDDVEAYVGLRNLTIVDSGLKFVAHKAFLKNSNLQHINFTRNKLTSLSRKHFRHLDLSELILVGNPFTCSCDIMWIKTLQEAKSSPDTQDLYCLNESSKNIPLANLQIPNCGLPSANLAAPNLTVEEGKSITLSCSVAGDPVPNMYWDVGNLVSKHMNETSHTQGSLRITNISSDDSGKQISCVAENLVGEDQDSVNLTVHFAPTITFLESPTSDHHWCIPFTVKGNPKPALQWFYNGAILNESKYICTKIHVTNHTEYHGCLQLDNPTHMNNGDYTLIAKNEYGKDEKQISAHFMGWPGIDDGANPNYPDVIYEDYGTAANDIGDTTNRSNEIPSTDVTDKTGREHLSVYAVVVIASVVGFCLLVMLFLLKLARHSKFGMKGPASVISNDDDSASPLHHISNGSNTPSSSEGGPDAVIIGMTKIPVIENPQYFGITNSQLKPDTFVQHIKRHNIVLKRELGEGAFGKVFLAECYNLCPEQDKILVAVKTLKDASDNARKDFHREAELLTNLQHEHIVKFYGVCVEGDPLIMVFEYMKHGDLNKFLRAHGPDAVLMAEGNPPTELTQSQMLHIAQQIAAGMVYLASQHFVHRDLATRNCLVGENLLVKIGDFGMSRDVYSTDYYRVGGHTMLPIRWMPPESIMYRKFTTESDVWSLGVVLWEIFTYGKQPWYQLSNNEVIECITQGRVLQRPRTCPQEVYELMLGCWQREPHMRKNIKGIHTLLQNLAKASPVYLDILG

[10] = target: NT-3 growth factor receptor (Homo sapiens) (UniProt Q16288); assay: Binding affinity to TrkC
Chain of NT-3 growth factor receptor (Homo sapiens) (Q16288 32-839 limits assumed): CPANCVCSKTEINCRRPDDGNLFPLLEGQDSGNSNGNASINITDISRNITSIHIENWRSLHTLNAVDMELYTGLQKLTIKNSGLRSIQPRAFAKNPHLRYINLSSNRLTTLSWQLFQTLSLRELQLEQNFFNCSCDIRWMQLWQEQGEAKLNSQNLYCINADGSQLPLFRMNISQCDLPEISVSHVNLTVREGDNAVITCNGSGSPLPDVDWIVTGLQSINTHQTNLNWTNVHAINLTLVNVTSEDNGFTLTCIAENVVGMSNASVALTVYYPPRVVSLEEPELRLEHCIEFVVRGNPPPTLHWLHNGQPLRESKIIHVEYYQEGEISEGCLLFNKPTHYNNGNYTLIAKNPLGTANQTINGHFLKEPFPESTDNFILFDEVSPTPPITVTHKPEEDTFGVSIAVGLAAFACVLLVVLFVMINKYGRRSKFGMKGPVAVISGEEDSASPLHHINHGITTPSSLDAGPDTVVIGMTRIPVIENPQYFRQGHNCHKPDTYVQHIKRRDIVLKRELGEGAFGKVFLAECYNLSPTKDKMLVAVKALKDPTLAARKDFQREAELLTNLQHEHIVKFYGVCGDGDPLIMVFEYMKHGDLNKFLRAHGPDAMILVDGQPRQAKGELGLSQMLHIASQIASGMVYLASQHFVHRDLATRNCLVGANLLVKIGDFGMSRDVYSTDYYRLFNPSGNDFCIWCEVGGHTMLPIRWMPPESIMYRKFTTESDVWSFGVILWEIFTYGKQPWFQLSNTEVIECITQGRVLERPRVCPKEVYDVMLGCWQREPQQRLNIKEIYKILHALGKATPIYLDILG

[11] = target: High affinity nerve growth factor receptor (Rattus norvegicus) (UniProt P35739); assay: Induction of Akt phosphorylation in rat primary hippocampal neurons at 0.5 uM; settings: Hippocampus, TDE = time-dependent effect
Outline: (§4)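 Hippocampal neurons were given 0.5 μM compound for 5–180 min (time course), or a dose range for 30 min, with 50 ng/ml NGF for comparison. Akt phosphorylation was detected by immunoblotting with phospho-Akt (473/308) antibodies.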

[12] = target: High affinity nerve growth factor receptor (Rattus norvegicus) (UniProt P35739); assay: Induction of Akt phosphorylation in rat primary hippocampal neurons after 30 mins; assay type: tissue-based; settings: Hippocampus; outline: as §4
[13] = tested on: PC-12; assay: Induction of neurite outgrowth in rat PC12 cells; assay type: functional, cell-based; outline: as §1
[14] = tested on: PC-12; assay: Blockade of induction of neurite outgrowth in rat PC12 cells in presence of K252a; assay type: functional, cell-based
[15] = tested on: Mus musculus; assay: Neuroprotective effect on C57BL/6 mouse hippocampal CA1 region assessed as decrease in kainic acid-induced neuronal cell death at 2 mg/kg, sc after 5 days; assay type: functional; design: scale not given: the % may be the effect or the level left; settings: route subcutaneous
Outline: (§5)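 C57BL/6 mice were given 2 mg/kg s.c., followed by 25 mg/kg kainic acid. After 5 days, mice were perfused and 5 μm brain sections cut. Hippocampal apoptosis was quantified by TUNEL with DAPI counterstain.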

[16] = tested on: Mus musculus; assay: Neuroprotective effect on C57BL/6 mouse hippocampal CA3 region assessed as decrease in kainic acid-induced neuronal cell death at 2 mg/kg, sc after 5 days; assay type: functional; design: scale not given: the % may be the effect or the level left; settings: route subcutaneous; outline: as §5
[17] = tested on: HEK293; assay: Stimulation of TrkA and TrkB dimerization co-transfected in HEK293 cells at 0.5 uM after 30 mins by immunoblotting analysis; assay type: cell-based
Outline: (§6)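 HEK293 cells were cotransfected with GFP-TrkA plus HA-TrkA or HA-TrkB, then treated with 0.5 μM compound for 30 min. GFP-TrkA was immunoprecipitated with anti-GFP and coprecipitated receptor detected by anti-HA immunoblot.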

[18] = target: Tumor necrosis factor receptor superfamily member 16 (Homo sapiens) (UniProt P08138); assay: Binding affinity to p75NTR
Chain of Tumor necrosis factor receptor superfamily member 16 (Homo sapiens) (P08138 whole entry): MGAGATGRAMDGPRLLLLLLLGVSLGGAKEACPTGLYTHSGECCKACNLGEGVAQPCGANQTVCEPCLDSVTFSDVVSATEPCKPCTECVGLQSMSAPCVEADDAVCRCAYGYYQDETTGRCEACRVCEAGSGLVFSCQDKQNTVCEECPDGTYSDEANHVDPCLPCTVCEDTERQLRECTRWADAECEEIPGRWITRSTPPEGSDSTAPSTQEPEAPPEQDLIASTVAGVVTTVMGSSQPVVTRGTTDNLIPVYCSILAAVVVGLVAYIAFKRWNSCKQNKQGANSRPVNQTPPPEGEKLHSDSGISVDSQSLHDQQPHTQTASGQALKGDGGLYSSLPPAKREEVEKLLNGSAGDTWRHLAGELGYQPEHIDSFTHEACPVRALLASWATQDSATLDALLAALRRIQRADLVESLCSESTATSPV

[19] = target: Receptor tyrosine-protein kinase erbB-3 (Homo sapiens) (UniProt P21860); assay: Binding affinity to ErbB3
[20] = target: Epidermal growth factor receptor (Homo sapiens) (UniProt P00533); assay: Binding affinity to EGFR
[21] = tested on: Hippocampal neurone; assay: Neuroprotective effect in glutamate-induced cell death in rat hippocampal neurons after 30 mins; assay type: functional, tissue-based; settings: Hippocampus
Outline: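 Primary hippocampal neurons were pretreated with compounds for 30 min, then exposed to 50 μM glutamate for 16 h. Apoptosis was quantified with the MR(DEVD)2 caspase-3 dye; NGF served as positive control. Three independent experiments, mean ± SD.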

[22] = tested on: Hippocampal neurone; assay: Neuroprotective effect in oxygen-glucose deprivation triggered cell death in rat hippocampal neurons after 30 mins; assay type: functional, tissue-based; settings: Hippocampus
Outline: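 Primary hippocampal neurons were pretreated with compounds or NGF 30 min before oxygen–glucose deprivation; apoptosis was assayed 3 h later, including a dose titration. Three independent experiments, mean ± SD.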

[23] = target: High affinity nerve growth factor receptor (Rattus norvegicus) (UniProt P35739); assay: Induction of TrkA tyrosine phosphorylation in rat hippocampal neurons at 0.5 uM after 30 mins by immunoblotting staining; assay type: tissue-based; settings: Hippocampus; outline: as §2
[24] = species on record: Rattus norvegicus; assay: Induction of TrkA Y751 tyrosine phosphorylation in rat hippocampal neurons at 0.5 uM after 30 mins by immunoblotting staining; assay type: tissue-based; settings: Hippocampus
[25] = species on record: Rattus norvegicus; assay: Reversal of TrkA Y490 phosphorylation in rat hippocampal neurons at 0.5 uM after 30 mins in presence of K252a; assay type: tissue-based; settings: Hippocampus
[26] = species on record: Rattus norvegicus; assay: Reversal of TrkA Y751 phosphorylation in rat hippocampal neurons at 0.5 uM after 30 mins in presence of K252a; assay type: tissue-based; settings: Hippocampus
[27] = target: High affinity nerve growth factor receptor (Rattus norvegicus) (UniProt P35739); assay: Reversal of TrkA phosphorylation in rat hippocampal neurons at 0.5 uM after 30 mins in presence of K252a; assay type: tissue-based; settings: Hippocampus
[28] = target: High affinity nerve growth factor receptor (Homo sapiens) (UniProt P04629); assay: Stimulation of TrkA dimerization co-transfected in HEK293 cells at 0.5 uM after 30 mins by immunoblotting analysis in presence of green fluorescent protein; assay type: cell-based; outline: as §6
[29] = target: High affinity nerve growth factor receptor (Homo sapiens) (UniProt P04629); assay: Induction of TrkA tyrosine phosphorylation in transfected HEK293 cells; assay type: cell-based
[30] = target: BDNF/NT-3 growth factors receptor (Homo sapiens) (UniProt Q16620); assay: Induction of TrkB tyrosine phosphorylation in transfected HEK293 cells; assay type: cell-based
[31] = target: NT-3 growth factor receptor (Homo sapiens) (UniProt Q16288); assay: Induction of TrkC tyrosine phosphorylation in transfected HEK293 cells; assay type: cell-based
[32] = target: Mitogen-activated protein kinase 3 (Homo sapiens) (UniProt P27361); assay: Induction of ERK1 phosphorylation
Chain of Mitogen-activated protein kinase 3 (Homo sapiens) (P27361 whole entry): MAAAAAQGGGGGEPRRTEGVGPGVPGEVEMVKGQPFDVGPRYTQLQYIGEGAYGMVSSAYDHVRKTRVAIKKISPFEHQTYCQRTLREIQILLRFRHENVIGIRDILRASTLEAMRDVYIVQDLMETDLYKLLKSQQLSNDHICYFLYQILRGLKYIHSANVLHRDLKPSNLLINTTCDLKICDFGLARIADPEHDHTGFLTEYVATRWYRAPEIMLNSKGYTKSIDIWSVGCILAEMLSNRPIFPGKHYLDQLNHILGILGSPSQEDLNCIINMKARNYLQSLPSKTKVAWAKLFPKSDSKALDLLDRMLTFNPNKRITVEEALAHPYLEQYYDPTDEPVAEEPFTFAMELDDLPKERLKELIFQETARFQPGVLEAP

[33] = target: Mitogen-activated protein kinase 1 (Homo sapiens) (UniProt P28482); assay: Induction of ERK2 phosphorylation
Chain of Mitogen-activated protein kinase 1 (Homo sapiens) (P28482 whole entry): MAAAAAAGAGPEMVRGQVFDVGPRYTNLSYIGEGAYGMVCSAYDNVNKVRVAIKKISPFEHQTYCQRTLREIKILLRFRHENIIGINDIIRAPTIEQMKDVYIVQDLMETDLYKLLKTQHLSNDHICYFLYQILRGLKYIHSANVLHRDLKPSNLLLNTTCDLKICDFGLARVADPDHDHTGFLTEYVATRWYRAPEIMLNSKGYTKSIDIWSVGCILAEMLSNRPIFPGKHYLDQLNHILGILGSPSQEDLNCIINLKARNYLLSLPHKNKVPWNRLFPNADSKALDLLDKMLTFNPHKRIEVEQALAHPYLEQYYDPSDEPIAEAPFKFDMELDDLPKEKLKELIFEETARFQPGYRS

[34] = target: RAC-alpha serine/threonine-protein kinase (Mus musculus) (UniProt P31750); assay: Induction of Akt phosphorylation in mouse T17 cells
[35] = target: Mitogen-activated protein kinase 3 (Mus musculus) (UniProt Q63844); assay: Induction of ERK1 phosphorylation in mouse T17 cells
Chain of Mitogen-activated protein kinase 3 (Mus musculus) (Q63844 whole entry, looked up): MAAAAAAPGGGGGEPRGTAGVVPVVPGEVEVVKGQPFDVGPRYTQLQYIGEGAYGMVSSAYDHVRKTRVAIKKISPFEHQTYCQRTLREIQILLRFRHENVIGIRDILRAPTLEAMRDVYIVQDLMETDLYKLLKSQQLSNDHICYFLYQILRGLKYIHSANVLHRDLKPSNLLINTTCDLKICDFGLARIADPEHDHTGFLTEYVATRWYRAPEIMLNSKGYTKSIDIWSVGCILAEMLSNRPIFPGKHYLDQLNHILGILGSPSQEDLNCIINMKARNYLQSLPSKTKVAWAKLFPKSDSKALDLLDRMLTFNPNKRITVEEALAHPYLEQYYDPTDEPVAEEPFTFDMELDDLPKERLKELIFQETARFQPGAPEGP

[36] = target: Mitogen-activated protein kinase 1 (Mus musculus) (UniProt P63085); assay: Induction of ERK2 phosphorylation in mouse T17 cells
[37] = target: High affinity nerve growth factor receptor (Rattus norvegicus) (UniProt P35739); assay: Induction of Akt phosphorylation in rat primary hippocampal neurons; assay type: tissue-based; settings: Hippocampus; outline: as §4
[38] = tested on: Rattus norvegicus; assay: Neuroprotective effect in rat MCAO model assessed as decrease in cerebral blood flow at 2 mg/kg within 5 mins; assay type: functional, Brain; design: scale not given: the % may be the effect or the level left
Outline: (§7)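 Adult male rats underwent 2 h transient MCAO; vehicle or 2 mg/kg was given 5 min before reperfusion onset. Relative cerebral blood flow over ipsilateral parietal cortex was measured by laser-Doppler flowmetry versus preischemic levels. Values are mean ± SD, compared by Student's t test.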

[39] = tested on: Rattus norvegicus; assay: Neuroprotective effect in rat MCAO model assessed as increase in cerebral blood flow at 2 mg/kg after 120 mins of filament withdrawal; assay type: functional, Brain; outline: as §7
[40] = target: High affinity nerve growth factor receptor (Homo sapiens) (UniProt P04629); assay: Binding affinity to recombinant GST-TrkA
Outline: (§8)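 Recombinant GST-TrkA, GST-TrkB or GST-TrkC proteins tested in an in vitro binding assay with the compounds; experiments were repeated more than three times.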

[41] = target: BDNF/NT-3 growth factors receptor (Homo sapiens) (UniProt Q16620); assay: Binding affinity to recombinant GST-TrkB; outline: as §8
[42] = target: NT-3 growth factor receptor (Homo sapiens) (UniProt Q16288); assay: Binding affinity to recombinant GST-TrkC; outline: as §8
[43] = tested on: T17; assay: Induction of MAPK phosphorylation in mouse T17 cells
[44] = tested on: T17; assay: […] in staurosporine-initiated apoptosis in mouse T17 cells at 0.5 uM

## COC(=O)/C(C)=C\C[C@@]12OC(C)(C)C3C[C@@H](C=C4C(=O)c5c(OC)c6c(c(CC=C(C)C)c5O[C@]431)O[C@](C)(CCC=C(C)C)C=C6)C2=O
[1]
  Activity: inactive
[2]
  Activity: Active
[3]
  Activity: inactive
[4]
  Activity: Active
[5]
  Activity: Active
[6]
  pEC50: 6.92

## CC(C)=CCC[C@]1(C)C=Cc2c(O)c3c(c(CC=C(C)C)c2O1)O[C@]12C(=C[C@@H]4CC1C(C)(C)O[C@@]2(C/C=C(/C)C(N)=O)C4=O)C3=O [GAMBOGIC AMIDE]
[7]
  Activity: Active
[8]
  Activity: Active
[9]
  Activity: inactive
[10]
  Activity: inactive
[11]
  Activity: tde
[12]
  Activity: Dose-dependent effect
[1]
  Activity: Active
[13]
  Activity: Dose-dependent effect
[14]
  Activity: Active
[15]
  Activity: 6.3%
[16]
  Activity: 1.8%
[17]
  Activity: inactive
[18]
  Activity: inactive
[19]
  Activity: inactive
[20]
  Activity: inactive
[2]
  Activity: Active
[21]
  Activity: Active
[22]
  Activity: Dose-dependent effect
[3]
  Activity: Active
[23]
  Activity: Active
[24]
  Activity: Active
[25]
  Activity: Active
[26]
  Activity: Active
[27]
  Activity: Active
[28]
  Activity: Active
[29]
  Activity: Active
[30]
  Activity: Active
[31]
  Activity: Active
[32]
  Activity: Active
[33]
  Activity: Active
[4]
  Activity: Active
[5]
  Activity: Active
[34]
  Activity: Active
[35]
  Activity: Active
[36]
  Activity: Active
[6]
  pEC50: 8.30

## CC(C)=CCC[C@]1(C)C=Cc2c(O)c3c(c(CC=C(C)C)c2O1)O[C@]12C(=C[C@@H]4C[C@H]1C(C)(C)O[C@@]2(C/C=C(/C)C(=O)O)C4=O)C3=O [GAMBOGIC ACID]
[37]
  Activity: Active
[1]
  Activity: inactive
[38]
  Activity: 24.41%
[39]
  Activity: 85.83%
[2]
  Activity: Active
[21]
  Activity: Active
[3]
  Activity: inactive
[28]
  Activity: inactive
[40]
  Activity: Active
[41]
  Activity: inactive
[42]
  Activity: inactive
[32]
  Activity: Active
[33]
  Activity: Active
[43]
  Activity: inactive
[6]
  pEC50: 7.70

## CC(C)CCC[C@]1(C)C=Cc2c(O)c3c(c(CCC(C)C)c2O1)O[C@]12C(C[C@@H]4CC1C(C)(C)O[C@@]2(CCC(C)C(=O)O)C4O)C3=O (some centres undefined)
[37]
  Activity: Active
[2]
  Activity: Active
[3]
  Activity: inactive
[4]
  Activity: Active
[5]
  Activity: Active
[43]
  Activity: inactive
[44]
  Activity: Active

## CC(C)=CCC[C@]1(C)C=Cc2c(O)c3c(c(CC=C(C)C)c2O1)O[C@]12C(C[C@@H]4CC1C(C)(C)O[C@@]2(C/C=C(/C)C(=O)O)C4O)C3=O (some centres undefined)
[2]
  Activity: Active
[3]
  Activity: inactive
[4]
  Activity: Active
[5]
  Activity: Active
[43]
  Activity: inactive

## CC(=O)Oc1c2c(c(CC=C(C)C)c3c1C(=O)C1=C[C@@H]4CC5C(C)(C)O[C@@](C/C=C(\C)C(=O)O)(C4=O)[C@@]15O3)O[C@](C)(CCC=C(C)C)C=C2
[2]
  Activity: Active
[3]
  Activity: inactive
[4]
  Activity: Active
[5]
  Activity: Active

## CC(C)=CCC[C@]1(C)C=Cc2c(O)c3c(c(CC=C(C)C)c2O1)O[C@]12C(=C[C@@H]4CC1C(C)(C)O[C@@]2(C/C=C(/C)C(=O)O)C4O)C3=O (some centres undefined)
[1]
  Activity: Active
[2]
  Activity: Active
[3]
  Activity: inactive
[4]
  Activity: Active
[5]
  Activity: Active
[6]
  pEC50: 6.70
